Compound activity (PubChem BioAssay)
Most compounds without a hit are left out; they make up all but 1.9% or so of the library.
Scp-1 inhibitor = Scp-1 (human) phosphatase inhibition. Q9GZU7. Recombinant Scp1, phosphopeptide, malachite green phosphate absorbance. inhibition, % at 20 µM. 340,000 tested, 0.88% active;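 active = inhibition above about 50% at 20 µM, limit read from the data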;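 note: plate controls were DMSO wells with enzyme for no effect and wells lacking enzyme for full effect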
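Assay system: SCP-1 catalytic fragment, aa 76-261 | Buffer or medium: Tris acetate buffer pH 5.5 with MgCl2 and Tween-20 | Compound: One concentration, 20 µM, with 1.0% DMSO | Also added: Phospho 17-mer peptide substrate | Signal: Absorbance at 630 nm | Incubation: 45 min enzyme reaction at room temperature | Measure: % inhibition of SCP-1 phosphate liberation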
CSN deneddyl inh = blocks human CSN-mediated cullin deneddylation. inhibition, % at 12.5 µM. Q92905. Purified CSN, SCF-Nedd8-OG deneddylation, fluorescence polarization. 360,000 tested, 0.38% active;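 active = pattern-corrected inhibition above about 35%, with an unprinted fluorescence ratio check between 0.5 and 1.5, limit read from the data, passing the limit was not always enough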;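 note: 0% = enzyme with substrate and 100% = substrate without enzyme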
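Assay system: purified human Csn5 enzyme expressed in HEK293T cells; measure: % inhibition; also added: SCFSkp2-Nedd8OG substrate at 10 nM final; technique: fluorescence polarization; times: reaction 90 min, room temperature; medium: Tris buffer pH 7.5, NaCl, DTT, Tween-20, trehalose, ovalbumin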
LMPTP block = LMPTP (human) inhibition | 360,000 tested, 0.22% active | AID 651560 | P24666 | recombinant LMPTP-A, OMFP fluorogenic substrate, fluorescence intensity | inhibition, % at 20 µM;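 active = compounds that cut the enzyme signal by at least half of the control window in the single-dose screen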;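 note: plate controls were DMSO wells with enzyme plus substrate for no effect and substrate without enzyme for full effect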
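Buffer or medium: Bis-Tris pH 6.0, DTT, detergent; Assay system: LMPTP-A enzyme; Quantity: 0.625 nM enzyme; Detection: endpoint fluorescence intensity; Times: 50 min dark incubation at room temperature; Controls: substrate-only low control, DMSO enzyme-plus-substrate high control; Doses: single 20 µM dose; Read-out: percent inhibition versus substrate-only and uninhibited controls; Reagent: 400 µM OMFP.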
SUMO1 PPI mod = SUMO1-SIM interaction modulation. P63165. SUMO1 binding to a labelled peptide, TR-FRET, 1 h. inhibition, % at 20 µM. 360,000 tested, 0.33% active. AID 602429; in the data active = inhibition above about 37%
STEP inh = STEP (human) phosphatase inhibition | P54829 | recombinant STEP, OMFP fluorogenic substrate, fluorescence | inhibition, % at 20 µM | 360,000 tested, 0.25% active;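 active = inhibition at 20 µM, scaled per plate between control wells, above about 37%, limit read from the data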;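 note: 0% = DMSO with enzyme and substrate and 100% = substrate only without enzyme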
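Assay system: isolated STEP enzyme / Timing: 20 min at room temperature, dark / Doses: 20 µM, 1% DMSO / Technique: fluorescence intensity, excitation 480 nm, emission 540 nm / Reagent: fluorogenic phosphatase substrate OMFP at 25 µM final / Measure: percent inhibition scaled to no-enzyme and uninhibited-enzyme controls, plate-pattern corrected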
DNMT1 block = DNMT1 (human) enzyme inhibition; inhibition (reported as % activation of signal), % at 10 µM; DNMT1 molecular beacon, Hinp1I cleavage, fluorescence; P26358; 360,000 tested, 0.83% active; in the data active = inhibition above about 50%
Target sequence (P26358 504-1616 limits assumed): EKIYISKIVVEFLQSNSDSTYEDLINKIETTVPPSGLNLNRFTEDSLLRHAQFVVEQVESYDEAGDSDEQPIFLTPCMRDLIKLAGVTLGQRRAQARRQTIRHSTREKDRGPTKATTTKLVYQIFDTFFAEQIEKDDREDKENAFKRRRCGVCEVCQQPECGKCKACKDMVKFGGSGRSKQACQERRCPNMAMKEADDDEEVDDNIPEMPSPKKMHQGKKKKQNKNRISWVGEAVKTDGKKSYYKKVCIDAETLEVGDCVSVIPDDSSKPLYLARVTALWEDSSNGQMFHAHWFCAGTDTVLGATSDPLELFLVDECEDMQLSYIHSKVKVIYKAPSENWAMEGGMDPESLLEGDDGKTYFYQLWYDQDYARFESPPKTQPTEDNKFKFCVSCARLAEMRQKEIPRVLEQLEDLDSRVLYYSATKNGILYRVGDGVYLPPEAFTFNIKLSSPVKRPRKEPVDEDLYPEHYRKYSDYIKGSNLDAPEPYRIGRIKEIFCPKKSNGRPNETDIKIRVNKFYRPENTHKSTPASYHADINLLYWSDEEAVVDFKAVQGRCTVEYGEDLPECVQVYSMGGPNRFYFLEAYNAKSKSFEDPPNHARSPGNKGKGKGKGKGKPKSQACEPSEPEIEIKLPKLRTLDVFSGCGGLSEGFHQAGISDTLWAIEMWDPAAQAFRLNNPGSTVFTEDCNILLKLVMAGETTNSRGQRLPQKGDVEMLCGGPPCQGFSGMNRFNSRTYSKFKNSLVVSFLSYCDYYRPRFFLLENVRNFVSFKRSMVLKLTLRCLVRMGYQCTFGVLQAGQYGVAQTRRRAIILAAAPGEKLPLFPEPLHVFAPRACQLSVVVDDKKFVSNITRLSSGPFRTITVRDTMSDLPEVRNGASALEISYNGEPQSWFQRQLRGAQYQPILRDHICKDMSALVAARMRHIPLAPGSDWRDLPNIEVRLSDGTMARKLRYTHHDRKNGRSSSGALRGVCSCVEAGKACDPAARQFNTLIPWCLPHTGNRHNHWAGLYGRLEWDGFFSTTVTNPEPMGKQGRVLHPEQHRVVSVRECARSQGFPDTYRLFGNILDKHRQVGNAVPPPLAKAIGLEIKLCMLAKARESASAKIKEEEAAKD
Active calls of the source: *; i = inactive; · = no result shown; + = active, no number.

SMILES	Scp-1 inhibitor	CSN deneddyl inh	LMPTP block	SUMO1 PPI mod	STEP inh	DNMT1 block
Cc1nc2cc(-c3ccsc3-n3c(C)ccc3C)[nH]n2c(=O)c1Cl	24.7	50.8	49.7	41.4*	-1.5	44.5
O=c1ccc2c(-c3ccccc3)c3ccc(O)cc3oc-2c1	18.4	-74.7	-148.2	i	i	+
CC(C)CC(CO)N1CCN(C(=O)c2cccc(C(F)(F)F)c2)CCC1=O (stereo not drawn)	-9.8	-3.5	-2.0	0.5	-1.9	6.5
O=C(COC(=O)COc1ccccc1)NCc1ccco1	-4.9	-4.2	-1.2	5.0	-0.2	2.6
Cn1c(C(=O)Nc2ccc(Cl)cc2)cc2cc(Cl)ccc21	-8.3	-2.7	-1.9	1.5	-0.8	2.9
Cc1cc(N2CCN(c3nc(-c4ccc([N+](=O)[O-])cc4)cs3)CC2)c2ccccc2n1	4.1	-0.4	95.4*	-7.0	4.3	-14.3
[O-][n+]1cccc2cccc(O)c21	-10.5	-0.8	-0.7	-6.2	-0.4	-4.8
CCCCCCCCCCCC1N=C(N)NC(CCCO)=C1C(=O)OC (stereo not drawn)	4.7	15.9	3.8	102.7*	12.8	-12.7
O=c1c2ccccc2cnn1CCOc1cccc(Br)c1	11.6	-6.7	1.0	9.2	-0.9	0.8
Cc1cnc(C=NNC(N)=S)c2cccc(N)c12	83.9*	39.3	85.9*	107.5*	97.1*	114.0*
O=C1c2nc3ccccn3c2C(=O)N1Cc1ccccc1	-2.7	1.5	0.5	39.4*	1.6	-11.4
CC1(C)NC(=O)N(CC(=O)OCc2cc(=O)n3cc(Br)ccc3n2)C1=O	-6.2	-4.2	-2.1	-26.1	3.4	1.9
CCOc1cc(/C=N/NC(=O)c2nnn(-c3nonc3N)c2C)ccc1OCc1ccc(C)cc1	·	40.8*	2.0	-0.4	2.4	45.1
CCOC(=O)c1cc2c(=O)n3ccccc3nc2n(Cc2ccc(Cl)cc2)c1=N	11.0	42.2*	0.5	-19.5	1.0	3.8
CCOc1cc(/C=N/NC(=O)c2nnn(-c3nonc3N)c2C)ccc1OCc1ccc(F)cc1	-6.3	5.4	2.1	-2.4	-0.3	5.8
NC(=O)c1cc(S(=O)(=O)NCc2cccc(Br)c2)cs1	-9.1	-2.7	-0.2	9.6	6.0	-2.3
C#CCOCCOCCOCCNc1nc(N2CCN(C(=O)CCCCCCCCCCNC(=O)[C@H]([C@@H](C)CC)n3cc(CCCCN=C(N)N)nn3)CC2)nc(N2CCN(C(=O)CCCCCCCCCCNC(=O)[C@@H]([C@H](C)O)n3cc(C)nn3)CC2)n1	35.1	96.9*	9.4	86.0*	6.1	-107.7
O=[N+]([O-])c1nn(-c2cccc(Cl)c2)n(O)c1=NCc1cccnc1	9.0	1.9	-0.2	42.5*	0.0	0.1
N=c1c(C(=O)NCc2ccc(F)cc2)cc2c(=O)n3ccccc3nc2n1Cc1ccco1	15.8	13.7	49.3	-9.4	0.5	9.3
Cc1sc2ncn(CC(=O)NCc3ccccc3)c(=O)c2c1C	2.5	-2.9	0.4	-1.5	-2.7	4.0
O=C1c2cccnc2C(=O)N1Cc1ccc(S(=O)(=O)N2CCN(c3ccc(Cl)cc3)CC2)cc1	-11.2	-2.7	2.4	60.2*	1.7	-1.4
C[C@H](CO)N1C[C@H](C)[C@H](CN(C)C(=O)Nc2ccccc2)OCc2cnnn2CCCC1=O	·	1.9	-1.6	6.3	-1.4	5.3
Cc1nnc2c(NCC(C)c3ccccc3)nc3ccccc3n12 (stereo not drawn)	-4.0	-0.9	1.2	48.3*	2.3	2.6
N=c1c(C(=O)NCc2ccc3c(c2)OCO3)cc2c(=O)n3ccccc3nc2n1Cc1cccnc1	-2.5	6.5	65.2*	-20.8	1.6	0.2
Cc1cc2[nH]c(=O)c(=O)[nH]c2cc1S(=O)(=O)NC1CCCCC1C (stereo not drawn)	4.4	-2.6	-0.6	2.5	0.1	1.6
CC(C)CCNC(=O)C1CCN(S(=O)(=O)c2ccc(-n3cnnn3)cc2)CC1	5.1	0.6	-0.9	6.8	-5.8	1.2
